Legend:
[1] = target: T1, Isopenicillin N synthase (Penicillium chrysogenum) (UniProt P08703); test: Anti Micrococcus luteus activity was tested for inhibition of Isopenicillin N synthetase (isopenicillin N synthase); yes
T1 sequence (whole entry): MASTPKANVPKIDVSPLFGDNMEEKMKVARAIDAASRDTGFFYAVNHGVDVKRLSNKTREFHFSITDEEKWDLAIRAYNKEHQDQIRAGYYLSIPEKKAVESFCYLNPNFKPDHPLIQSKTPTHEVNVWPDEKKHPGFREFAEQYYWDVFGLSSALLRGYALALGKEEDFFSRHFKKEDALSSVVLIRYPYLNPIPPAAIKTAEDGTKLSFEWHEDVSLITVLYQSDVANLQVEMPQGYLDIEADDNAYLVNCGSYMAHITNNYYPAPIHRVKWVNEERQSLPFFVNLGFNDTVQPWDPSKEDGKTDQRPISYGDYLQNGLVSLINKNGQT
Method in brief: (§1)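 Peptide added at a known amount to a standard IPNS reaction mixture with ACV as substrate before starting the reaction with enzyme. Applied to peptides not converted to an anti-M. luteus product. Percent inhibition derived from the ratio of reaction rates with and without the peptide.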

[2] = Antibiotic activity against Micrococcus luteus (ATCC 9341 strain); format: functional
Method in brief: (§2)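 Peptides at 0.3 mM incubated with purified IPNS in Tris-HCl pH 8.0 containing KCl, MgSO4, FeSO4, ascorbate and DTT, at 25 °C for 2–20 min in quadruplicate, then stopped with ethanol. Samples with and without penicillinase went into wells on M. luteus ATCC 9341 lawns, incubated overnight at 37 °C, and inhibition zones were read. Peptides giving no product were retested for 1 h at 3 mM.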

[3] = target: T1, Isopenicillin N synthase (Penicillium chrysogenum); test: Anti-micrococcus luteus activity was tested for inhibition of isopenicillin N synthetase.; conditions: Penicillium chrysogenum (Penicillium notatum); method in brief: as §1
[4] = target: T2, Regulatory protein BlaR1 (Bacillus licheniformis) (UniProt P12287); test: Beta-lactamase induction in Bacillus licheniformis
T2 sequence (whole entry): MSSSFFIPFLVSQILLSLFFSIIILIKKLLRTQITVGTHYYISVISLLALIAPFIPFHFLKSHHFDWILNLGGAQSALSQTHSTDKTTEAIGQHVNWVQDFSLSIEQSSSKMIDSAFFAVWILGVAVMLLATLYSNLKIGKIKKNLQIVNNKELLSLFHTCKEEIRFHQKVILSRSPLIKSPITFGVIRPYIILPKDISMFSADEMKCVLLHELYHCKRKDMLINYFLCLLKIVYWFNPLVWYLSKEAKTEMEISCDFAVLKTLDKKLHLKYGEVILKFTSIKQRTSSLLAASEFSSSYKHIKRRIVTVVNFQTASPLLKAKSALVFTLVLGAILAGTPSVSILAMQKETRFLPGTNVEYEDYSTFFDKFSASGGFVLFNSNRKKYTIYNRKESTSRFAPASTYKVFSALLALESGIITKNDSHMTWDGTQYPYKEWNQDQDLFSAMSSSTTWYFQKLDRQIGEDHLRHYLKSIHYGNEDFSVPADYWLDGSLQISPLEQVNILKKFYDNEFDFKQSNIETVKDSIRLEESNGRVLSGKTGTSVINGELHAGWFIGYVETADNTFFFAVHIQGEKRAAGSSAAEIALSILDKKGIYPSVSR
Method in brief: (§3)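 Ethanol-stopped IPNS reactions (peptide 0.3 mM, 25 °C) were mixed 1:1 with log-phase B. licheniformis ATCC 14580 diluted to 30 Klett units and incubated for 2 h at 30 °C. Tylosin was added, then after 15 min nitrocefin, with A492 read over 30 min. β-Lactam was quantified by β-lactamase synthesis relative to penicillin G.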

Micrococcus luteus [5] = test: In vitro antibiotic activity against Micrococcus luteus(ATCC 9341 stain).; format: functional, organism-based; method in brief: as §2
Micrococcus luteus [6] = test: The compound was tested for the antibiotic activity against Micrococcus luteus(ATCC 9341 stain); no; format: functional, organism-based; method in brief: as §2
[7] = target: T1, Isopenicillin N synthase (Penicillium chrysogenum); test: Anti Micrococcus luteus activity was tested for inhibition of IPNS (isopenicillin N synthase); no; method in brief: as §1
[8] = target: T2, Regulatory protein BlaR1 (Bacillus licheniformis); test: The compound was tested for Beta-lactamase induction in B. licheniformis; +; method in brief: as §3

N[C@@H](CCCC(=O)N[C@@H](CS)C(=O)NCC(=O)O)C(=O)O
Activity [1]: Yes | Antibiotic activity [2]: No activity

CC(C)[C@@H](NC(=O)[C@H](CS)NC(=O)CCC[C@@H](N)C(=O)O)C(=O)O
Activity [3]: No activity | Beta-lactamase induction [4]: + | Antibiotic activity (Micrococcus luteus [5]): Yes

CC(C)[C@@H](NC(=O)[C@H](CO)NC(=O)CCC[C@H](N)C(=O)O)C(=O)O
Activity [3]: No activity | Antibiotic activity [2]: No activity | Beta-lactamase induction [4]: +

CC(C)[C@@H](NC(=O)[C@H](CS)NC(=O)Cc1ccc(O)cc1)C(=O)O
Activity [3]: No activity | Antibiotic activity [2]: No activity | Beta-lactamase induction [4]: +

CC(O)[C@@H](NC(=O)C(CSSCC(NC(=O)CCC[C@H](N)C(=O)O)C(=O)N[C@@H](C(=O)O)C(C)O)NC(=O)CCC[C@H](N)C(=O)O)C(=O)O (stereo partly drawn)
Activity [3]: No activity | Antibiotic activity (Micrococcus luteus [6]): No activity

CC(C)[C@@H](NC(=O)[C@@H](N)CSSC[C@H](N)C(=O)N[C@@H](C(=O)O)C(C)C)C(=O)O
Activity [1]: Yes | Antibiotic activity [2]: No activity

CC(C)[C@@H](NC(=O)[C@H](CSSC[C@H](NC(=O)CCCCCCN)C(=O)N[C@@H](C(=O)O)C(C)C)NC(=O)CCCCCCN)C(=O)O
Activity [3]: No activity | Beta-lactamase induction [4]: + | Antibiotic activity (Micrococcus luteus [5]): Yes

CC(C)[C@@H](NC(=O)[C@H](CSSC[C@H](NC(=O)Cc1cccc(N)c1)C(=O)N[C@@H](C(=O)O)C(C)C)NC(=O)Cc1cccc(N)c1)C(=O)O
Activity [3]: No activity | Beta-lactamase induction [4]: + | Antibiotic activity (Micrococcus luteus [5]): Yes

CC(C)[C@@H](NC(=O)[C@H](CSSC[C@H](NC(=O)OCc1ccccc1)C(=O)N[C@@H](C(=O)O)C(C)C)NC(=O)OCc1ccccc1)C(=O)O
Activity [3]: No activity | Antibiotic activity [2]: No activity | Beta-lactamase induction [4]: +

CC(C)[C@@H](NC(=O)[C@H](CSSC[C@H](NC(=O)CCCCCN)C(=O)N[C@@H](C(=O)O)C(C)C)NC(=O)CCCCCN)C(=O)O
Activity [3]: No activity | Beta-lactamase induction [4]: + | Antibiotic activity (Micrococcus luteus [5]): Yes

N[C@@H](CCCC(=O)N[C@@H](CSSC[C@H](NC(=O)CCC[C@H](N)C(=O)O)C(=O)NC(C(=O)O)C(C(F)(F)F)C(F)(F)F)C(=O)NC(C(=O)O)C(C(F)(F)F)C(F)(F)F)C(=O)O (stereo in doubt; 62)
Activity [1]: Yes | Antibiotic activity [2]: No activity

CC(C)[C@@H](NC(=O)[C@H](CSSC[C@H](NC(=O)CCC[C@H](N)C(=O)O)C(=O)N[C@@H](C(=O)O)C(C)C)NC(=O)CCC[C@H](N)C(=O)O)C(=O)O
Activity [3]: No activity | Beta-lactamase induction [4]: + | Antibiotic activity (Micrococcus luteus [5]): Yes

CC(C)[C@@H](NC(=O)[C@H](CSSC[C@H](NC(=O)[C@@H]1CCCN1)C(=O)N[C@@H](C(=O)O)C(C)C)NC(=O)[C@@H]1CCCN1)C(=O)O
Activity [7]: No activity | Antibiotic activity [2]: No activity

N[C@@H](CCCC(=O)NC(CSSCC(NC(=O)CCC[C@H](N)C(=O)O)C(=O)N[C@H](Cc1ccc(O)cc1)C(=O)O)C(=O)N[C@H](Cc1ccc(O)cc1)C(=O)O)C(=O)O (stereo partly drawn)
Activity [1]: Yes | Antibiotic activity (Micrococcus luteus [6]): No activity

CC(C)[C@@H](NC(=O)[C@@H](CS)NC(=O)CCC[C@H](N)C(=O)O)C(=O)O
Activity [3]: No activity | Antibiotic activity [2]: No activity | Beta-lactamase induction [4]: +

N[C@@H](CCCC(=O)N[C@@H](CSSC[C@H](NC(=O)CCC[C@H](N)C(=O)O)C(=O)NC(C(=O)O)C(C(F)(F)F)C(F)(F)F)C(=O)NC(C(=O)O)C(C(F)(F)F)C(F)(F)F)C(=O)O (stereo in doubt; 63)
Activity [1]: Yes | Antibiotic activity [2]: No activity

N[C@@H](CCCC(=O)NC(CSSCC(NC(=O)CCC[C@H](N)C(=O)O)C(=O)N[C@H](Cc1c[nH]c2ccccc12)C(=O)O)C(=O)N[C@H](Cc1c[nH]c2ccccc12)C(=O)O)C(=O)O (stereo partly drawn)
Activity [1]: Yes | Antibiotic activity [2]: No activity

CC(C)[C@@H](NC(=O)[C@H](CSSC[C@H](NC(=O)c1cccc(C(N)C(=O)O)c1)C(=O)N[C@@H](C(=O)O)C(C)C)NC(=O)c1cccc(C(N)C(=O)O)c1)C(=O)O (stereo partly drawn)
Activity [3]: No activity | Beta-lactamase induction [4]: + | Antibiotic activity (Micrococcus luteus [5]): Yes

N[C@@H](CCCC(=O)NC(CSSCC(NC(=O)CCC[C@H](N)C(=O)O)C(=O)N[C@H](CCl)C(=O)O)C(=O)N[C@H](CCl)C(=O)O)C(=O)O (stereo partly drawn)
Activity [1]: Yes | Antibiotic activity [2]: No activity

CC(C)[C@@H](NC(=O)[C@H](CSSC[C@H](NC(=O)CCCCN)C(=O)N[C@@H](C(=O)O)C(C)C)NC(=O)CCCCN)C(=O)O
Beta-lactamase induction [8]: + | Activity [7]: No activity | Antibiotic activity (Micrococcus luteus [5]): Yes

N[C@@H](CCCC(=O)N[C@@H](CSSC[C@H](NC(=O)CCC[C@H](N)C(=O)O)C(=O)N[C@H](C(=O)O)C(C(F)(F)F)C(F)(F)F)C(=O)N[C@H](C(=O)O)C(C(F)(F)F)C(F)(F)F)C(=O)O
Activity [1]: Yes | Antibiotic activity [2]: No activity

From ChEMBL document CHEMBL1126293, “Substrate specificity of isopenicillin N synthase” (J Med Chem, 1992)
